# Assay: Toxicity liver stage against HepG2, at 10uM
# Type: cell-based
# Design: test concentration 10 uM, cell line HepG2-A16-CD81EGFP
# Settings: human, HepG2-A16-CD81EGFP cells; read-out: INHIBITION
# Method in brief: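 Uninfected HepG2-A16-CD81EGFP cells, 3 × 10^3 per well, 1536-well, plated on prespotted compound at 10 μM final, parasite-free screening media added to match infected plates; puromycin 10 μM positive, DMSO 0.5% negative; run in parallel with 48 h PbLuc assay at 37 °C, 5% CO2; viability by CellTiter-Glo luminescence, normalized to controls.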
row,SMILES,cytotoxicity at 10 µM [%]
1,COC(=O)[C@@H](NC(=O)Nc1ccc(C(C)=O)cc1)C(C)C,10.1
2,c1ccc(CNC[C@H]2Cn3ccnc3CO2)cc1,-5.25
3,c1cc(-c2c[nH]c([C@@H]3COCCN3C3CCCCC3)n2)ccn1,7.66
4,CN1C(=O)COc2ccc(NC(=O)CCc3nc4cccnc4[nH]3)cc21,-1.23
5,COCCn1cc(CCC(=O)Nc2c(C)nn(C)c2C)c2ccccc21,-177
6,COc1ccc(-c2n[nH]c(C)c2CC(=O)NCC2CCCO2)cc1 (stereo not given),-11.6
7,Cc1nc(N2CCOCC2)nc2c1CCN(C(=O)N1CCCC1)CC2,0.64
8,CS(=O)(=O)N1C[C@@H]2COC[C@@H](CC(=O)N3CCCO3)[C@@H]2C1,11.1
9,CN(C)C(=O)COCc1ncn2c1CN(c1ncc(F)cn1)CCC2,6.01
10,CC(C)C(=O)N1CCCC12CCCN(C(=O)c1ccno1)C2 (stereo not given),5.35
11,Cc1nnc([C@@H]2CCO[C@@H]3CCN(C(=O)Cc4ccccn4)C[C@@H]32)o1,10.1
12,Cn1cc(CN2CCO[C@H]3CN(Cc4ccco4)C[C@H]32)cn1,-140
13,c1cncc(COCC2CN(Cc3ccncc3)Cc3ccnn3C2)c1 (stereo not given),-135
14,O=C(c1ccoc1)N1CCC2(C1)CN(c1ncccn1)C2,-5.55
15,O=c1[nH]nc2c(S(=O)(=O)N3CCN(c4ccc(F)cc4)CC3)cccn12,11.8
16,c1cc(C2CCN(c3cncnc3)CC2)ccn1,2.58
17,COCC(=O)N1CCC(O)(CN2CCN(c3ccccc3)CC2)C1 (stereo not given),-2.38
18,Cc1ccc2cc(CNCCN3CCCC3)c(=O)[nH]c2c1,-1.89
19,Cc1nccc(CN2CC[C@@]3(CCCN3Cc3ccccc3)[C@@H](O)C2)n1,-6.05
20,COCc1cc(O)nc(C2CCCN(Cc3ccc(F)cc3)C2)n1 (stereo not given),-9.88
21,CC(=O)N1CCN([C@@H]2CC[C@@H](N(C)C(=O)C3CCCCC3)[C@H]2O)CC1,-10.6
22,CN(CCO)Cc1cc(=O)n2cc(Br)ccc2n1,-6.69
23,CCSCc1ccnc(NC(=O)C2CCOC2)c1 (stereo not given),0.841
24,Cc1nn(C)c2ncc(CNCCc3ccccn3)cc12,4.13
25,Cc1ccc(C(=O)N(CC(=O)O)CC(C)C)cc1F,-4.07
26,O=C(Nc1ccc(-n2ccc(C(=O)O)n2)cc1)c1ccccc1,-139
27,COCCCOc1ccc(C(=O)N(C)CCC(C)C)cn1,6.19
28,CN1CCOC(CNCC(=O)NCCC2=CCCCC2)C1 (stereo not given),-3.57

row,SMILES,cytotoxicity at 10 µM [%]
1,CCOc1cccc(CNc2cnn(CC(C)C)c2CC)c1,2.93
2,Cc1ccc(F)c2c1N(C(=O)c1ccc(S(C)(=O)=O)cc1)CCC2,2.97
3,CCc1cnc(CNc2cccc3c2CCN(S(=O)(=O)CC)C3)o1,-52.5
4,CC(Cn1cncn1)NC(=O)NCC(C)(C)Cc1ccccc1 (stereo not given),17
5,Cc1noc(CCCC(=O)NCC(c2ccco2)N2CCCCC2)n1 (stereo not given),13.1
6,Cc1nc(CCCNC(=O)c2c(F)cccc2Br)n[nH]1,-1.39
7,COC(=O)CCNC(=O)c1c[nH]cc1-c1cccc(OC)c1,4.89
8,CCn1cc(C#N)c(=O)c2cc(Br)ccc21,1.35
9,Cc1cc(C2CCCN2C(=O)NCc2cccnc2N(C)C)on1 (stereo not given),-8.1
10,CC(C)COC(=O)N1CCCN(Cc2nnc(C(C)(C)C)o2)CC1,11.1
11,Cc1csc(C2CCCCN2C(=O)CCn2cncn2)n1 (stereo not given),-6.32
12,O=C(c1cc(F)cc2[nH]cnc12)N1CCCC1Cn1cccn1 (stereo not given),7.39
13,CCC(Nc1ccc(Oc2cccc(C#N)c2)cc1)C(N)=O (stereo not given),35.2
14,O=S(=O)(Nc1cn[nH]c1)c1ccc(F)c(Br)c1,-11.5
15,O=C(NCCn1cccc1)C1CCCOC1 (stereo not given),3.03
16,Cc1cc(C)cc(CN2CCCC2c2noc(C)n2)c1 (stereo not given),9.86
17,CS(=O)(=O)Cc1ccc(NC(=O)Cc2cccnc2)cc1F,1.34
18,CS(=O)(=O)c1ccc(NC(=O)CSC(F)(F)F)cn1,8.28
19,Cc1noc(C)c1CNC(=O)C(C)Oc1ccccc1F (stereo not given),3
20,CC(NCc1ccc(C(C)(C)C)cc1)c1ccc(S(C)(=O)=O)cc1 (stereo not given),14.5
21,CC(=O)Nc1ccc(C(=O)N(C)Cc2cccc(F)c2)s1,2.82
22,CC(c1ccccc1Cl)N1CCN(C(=O)c2ccc(=O)[nH]c2)CC1 (stereo not given),-7.85
23,CC(CNC(=O)c1ccn(-c2ccc(F)cc2)n1)Cn1cccn1 (stereo not given),-41.4
24,c1cncc(OCCNC2Cc3ccccc3C2)c1,4.32
25,CC(CN1CCOCC1)NC(=O)c1cccc2cn[nH]c12 (stereo not given),-7.18
26,CC(C)c1ccc(-n2cc(O)c(C(=O)N3CCC(C(N)=O)CC3)n2)cc1,-52.6
27,Cc1c(C(=O)NC2CC(C)(C)NC(C)(C)C2)cnn1-c1ccc(F)cc1,-45.7

# From ChEMBL document CHEMBL4513216, “Probing the Open Global Health Chemical Diversity Library for Multistage-Active Starting Points for Next-Generation Antimalarials” (ACS Infect Dis, 2020)
